Our source for the Activity values is ChEMBL document CHEMBL1158043, “Allergy-preventive phenolic glycosides from Populus sieboldii” (J Nat Prod, 2006).

Calls of active or inactive are those of the source. The calls are words filed in the database; no cut-off is given here.

The test system of experiment [1] is Mus musculus. The experiment is described as follows: Allergy preventing effect in hen egg […]-sensitized ddY mouse assessed as inhibition of blood flow decrease in tail artery at 20 mg/kg, po after 6 days relative to control. Also on record: dose 20 mg/kg. Format: functional, organism-based. In short, it runs like this:
(§1)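 Male ddY mice, 5 weeks old, sensitized s.c. with 50 µg HEL in complete Freund's adjuvant on day 0. Compound given orally at 20 mg/kg on days 0, 3, 6 and 9, 1 h before measurement. After 10 min prewarming at 37 °C, tail subcutaneous blood flow was read by non-contact laser Doppler for 10 min daily over 9 days without anesthesia. Values are % of each mouse's normal flow, mean ± SE, n = 5, compared with HEL-sensitized controls.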

The subject of experiment [2] is Mus musculus. Put plainly: Allergy preventing effect in hen egg […]-sensitized ddY mouse assessed as inhibition of blood flow decrease in tail artery at 20 mg/kg, po after 7 days relative to control. The format is functional, organism-based. Also on record: dose 20 mg/kg. In short, it runs like this: as §1
For a further experiment, the system named is Platelet. Put plainly: Inhibition of platelet aggregation in hen egg […]-sensitized ddY mouse blood after 9 days. The format is functional, tissue-based. In short, it runs like this: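 Mice were HEL-sensitized and dosed orally at 20 mg/kg as in the blood-flow assay. On day 9, whole blood was drawn under diethyl ether anesthesia, anticoagulated with 3.8% sodium citrate and held 30 min at room temperature. Aggregation was induced with 8 µM ADP and measured by screen filtration pressure on a whole-blood aggregometer. Read-out is cohesion rate, mean ± SE, n = 5.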

Experiment [3] concerns Mus musculus. Put plainly: Allergy preventing effect in hen egg […]-sensitized ddY mouse assessed as inhibition blood flow decrease in tail artery at 20 mg/kg, po relative to control. The format is functional, organism-based. Also on record: dose 20 mg/kg. In short, it runs like this: as §1
In experiment [4] the test system is Mus musculus. The experiment is described as follows: Allergy preventing effect in hen egg […]-sensitized ddY mouse assessed as inhibition of blood flow decrease in tail artery at 20 mg/kg, po after 5 days relative to control. The format is functional, organism-based. Also on record: dose 20 mg/kg. In short, it runs like this: as §1

For `COc1cc(O[C@@H]2O[C@H](CO)[C@@H](O)[C@H](O)[C@H]2O)c2c(c1)O[C@H](c1ccc(O)cc1)CC2=O`, the result in the experiment on Mus musculus [1] and in the experiment on Mus musculus [2] was Active. The result with Platelet was inactive.

As to `O=C(OCc1ccc(O)c(O[C@@H]2O[C@H](CO)[C@@H](O)[C@H](O)[C@H]2O)c1)c1ccccc1`, the result in the experiment on Mus musculus [3] and with Platelet was Active.

With `OCc1ccccc1O[C@@H]1O[C@H](CO)[C@@H](O)[C@H](O)[C@H]1O`, the outcome in the experiment on Mus musculus [4] was Active.

Regarding `COc1cc(O)c(C(=O)/C=C/c2ccc(O)cc2)c(O[C@@H]2O[C@H](CO)[C@@H](O)[C@H](O)[C@H]2O)c1`, the result in the experiment with Mus musculus [1], with Mus musculus [2] and in the experiment on Platelet was Active.

Take `CC(=O)OC[C@H]1O[C@@H](Oc2cc(COC(=O)c3ccccc3)ccc2O)[C@H](O)[C@@H](O)[C@@H]1O`: the result in the experiment with Mus musculus [3] and in the experiment with Platelet was Active.
